{"source": "ChEMBL document CHEMBL1142435", "about": "“Two-step synthesis of achiral dispiro-1,2,4,5-tetraoxanes with outstanding antimalarial activity, low toxicity, and high-stability profiles” (J Med Chem, 2008)", "key": {"Plasmodium falciparum [1]": {"test_system": "Plasmodium falciparum", "test": "Antimalarial activity against Plasmodium falciparum 3D7", "type": "functional, organism-based"}, "Salmonella typhimurium [2]": {"test_system": "Salmonella typhimurium", "test": "Genotoxicity against Salmonella Typhimurium TA 1535/pSK1002 assessed as induction of umu operon expression", "type": "toxicity, organism-based", "details": "salmonella enterica subsp. enterica serovar typhimurium"}, "Salmonella typhimurium [3]": {"test_system": "Salmonella typhimurium", "test": "Genotoxicity against Salmonella Typhimurium TA 1535/pSK1002 assessed as induction of umu operon expression in presence of rat liver S9 fraction", "type": "toxicity, organism-based", "details": "salmonella enterica subsp. enterica serovar typhimurium", "procedure,_shortened": "(§1)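 SOS/umu assay with rat liver S9-mix for metabolic activation. Tester strains carry plasmid pSK1002 with a umuC-lacZ fusion, and induced β-galactosidase activity is the read-out. Positive controls checked strain response. The highest concentration tested was 50 µM.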"}, "Salmonella typhimurium [4]": {"test_system": "Salmonella typhimurium", "test": "Genotoxicity against Salmonella Typhimurium NM2009 assessed as induction of umu operon expression", "type": "toxicity, organism-based", "details": "salmonella enterica subsp. enterica serovar typhimurium"}, "Salmonella typhimurium [5]": {"test_system": "Salmonella typhimurium", "test": "Genotoxicity against Salmonella Typhimurium NM2009 assessed as induction of umu operon expression in presence of rat liver S9 fraction", "type": "toxicity, organism-based", "details": "salmonella enterica subsp. enterica serovar typhimurium", "procedure,_shortened": "as §1"}, "[6]": {"test": "Cytotoxicity against rat L6 cells by resazurin reduction assay", "type": "cell-based", "details": "read-out: TC50 (the source's name)", "procedure,_shortened": "(§2)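 Cytotoxicity was read by resazurin reduction. A single full dose-response curve was built from 10 independent drug concentrations to give TOX₅₀.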"}, "[7]": {"test": "Cytotoxicity against human MRC5 cells by resazurin reduction assay", "type": "cell-based", "details": "read-out: TC50 (the source's name)", "procedure,_shortened": "as §2"}, "[8]": {"test": "Cytotoxicity against african green monkey Vero cells by resazurin reduction assay", "type": "cell-based", "details": "chlorocebus sabaeus, read-out: TC50 (the source's name)", "procedure,_shortened": "as §2"}, "[9]": {"test": "Cytotoxicity against rat H9c(2-1) cells by resazurin reduction assay", "type": "cell-based", "details": "read-out: TC50 (the source's name)", "procedure,_shortened": "as §2"}, "[10]": {"test": "Therapeutic index, ratio of TOX50 for human […] cells to IC50 Plasmodium falciparum 3D7", "type": "cell-based", "procedure,_shortened": "(§3)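 TOX₅₀ came from resazurin reduction, with single full dose-response curves over 10 independent concentrations. The index is TOX₅₀ divided by the IC₅₀ against the P. falciparum 3D7 isolate.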"}, "[11]": {"test": "Therapeutic index, ratio of TOX50 for rat L6 cells to IC50 Plasmodium falciparum 3D7", "type": "cell-based", "procedure,_shortened": "as §3"}, "[12]": {"test": "Therapeutic index, ratio of TOX50 for human MRC5 cells to IC50 Plasmodium falciparum 3D7", "type": "cell-based", "procedure,_shortened": "as §3"}, "[13]": {"test": "Therapeutic index, ratio of TOX50 for african green monkey (Cercopithecus aethiops) Vero cells to IC50 Plasmodium falciparum 3D7", "type": "cell-based", "procedure,_shortened": "as §3"}, "[14]": {"test": "Therapeutic index, ratio of TOX50 for rat H9c(2-1) cells to IC50 Plasmodium falciparum 3D7", "procedure,_shortened": "as §3"}, "[15]": {"test": "Cytotoxicity against human […] cells by resazurin reduction assay", "type": "cell-based", "details": "read-out: TC50 (the source's name)", "procedure,_shortened": "as §2"}, "Plasmodium falciparum [16]": {"test_system": "Plasmodium falciparum", "test": "Antimalarial activity against Plasmodium falciparum K1", "type": "functional, organism-based"}, "[17]": {"test": "Chemical stability assessed as endoperoxide recovery after 4 hrs by iron degradation study", "type": "physicochemical", "details": "read-out: Stability", "procedure,_shortened": "(§4)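 Endoperoxide (1.0 equiv FeBr₂) was held in THF for 4, 8, 24 or 48 h. The residue was purified by flash column chromatography, and the percent recovery of starting endoperoxide was calculated.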"}, "[18]": {"test": "Chemical stability assessed as endoperoxide recovery after 8 hrs by iron degradation study", "type": "physicochemical", "details": "read-out: Stability", "procedure,_shortened": "as §4"}, "[19]": {"test": "Chemical stability assessed as endoperoxide recovery after 24 hrs by iron degradation study", "type": "physicochemical", "details": "read-out: Stability", "procedure,_shortened": "as §4"}, "[20]": {"test": "Chemical stability assessed as endoperoxide recovery after 48 hrs by iron degradation study", "type": "physicochemical", "details": "read-out: Stability", "procedure,_shortened": "as §4"}}, "data": [{"smiles": "O=S(=O)(c1ccc(C(F)(F)F)cc1)N1CCC2(CC1)OOC1(OO2)C2CC3CC(C2)CC1C3", "values": [{"measurement": "IC50", "setting": "Plasmodium falciparum [1]", "value": 20.7, "unit": "nM"}]}, {"smiles": "O=C(CCc1ccc(S(=O)(=O)N2CCC3(CC2)OOC2(OO3)C3CC4CC(C3)CC2C4)cc1)NCCCCNc1ccc([N+](=O)[O-])c2nonc12", "values": [{"measurement": "IC50", "setting": "Plasmodium falciparum [1]", "value": 16, "unit": "nM"}]}, {"smiles": "Nc1ccc2cc3ccccc3cc2c1", "note": "[2-AMINOANTHRACENE]", "values": [{"measurement": "Activity", "setting": "Salmonella typhimurium [2]", "value": 1.1}, {"measurement": "Activity", "setting": "Salmonella typhimurium [3]", "value": 7.34}, {"measurement": "Activity", "setting": "Salmonella typhimurium [4]", "value": 1.08}, {"measurement": "Activity", "setting": "Salmonella typhimurium [5]", "value": 6.09}]}, {"smiles": "O=S(=O)(c1ccc(F)cc1)N1CCC2(CC1)OOC1(OO2)C2CC3CC(C2)CC1C3", "values": [{"measurement": "IC50", "setting": "Plasmodium falciparum [1]", "value": 16.7, "unit": "nM"}]}, {"smiles": "O=C(N1CCOCC1)N1CCC2(CC1)OOC1(OO2)C2CC3CC(C2)CC1C3", "values": [{"measurement": "IC50", "setting": "Plasmodium falciparum [1]", "value": 4.7, "unit": "nM"}]}, {"smiles": "O=S(=O)(C1CC1)N1CCC2(CC1)OOC1(OO2)C2CC3CC(C2)CC1C3", "values": [{"measurement": "CC50", "setting": "[6]", "value": "> 50000", "unit": "nM"}, {"measurement": "CC50", "setting": "[7]", "value": "> 50000", "unit": "nM"}, {"measurement": "CC50", "setting": "[8]", "value": "> 50000", "unit": "nM"}, {"measurement": "CC50", "setting": "[9]", "value": "> 50000", "unit": "nM"}, {"measurement": "TI", "setting": "[10]", "value": "> 14300"}, {"measurement": "TI", "setting": "[11]", "value": "> 14300"}, {"measurement": "TI", "setting": "[12]", "value": "> 14300"}, {"measurement": "TI", "setting": "[13]", "value": "> 14300"}, {"measurement": "TI", "setting": "[14]", "value": "> 14300"}, {"measurement": "Activity", "setting": "Salmonella typhimurium [2]", "value": 1.05}, {"measurement": "Activity", "setting": "Salmonella typhimurium [3]", "value": 0.99}, {"measurement": "Activity", "setting": "Salmonella typhimurium [4]", "value": 1.09}, {"measurement": "Activity", "setting": "Salmonella typhimurium [5]", "value": 1.07}, {"measurement": "IC50", "setting": "Plasmodium falciparum [1]", "value": 3.52, "unit": "nM"}, {"measurement": "CC50", "setting": "[15]", "value": "> 50000", "unit": "nM"}]}, {"smiles": "CCS(=O)(=O)N1CCC2(CC1)OOC1(CCCCCCCCCCC1)OO2", "values": [{"measurement": "IC50", "setting": "Plasmodium falciparum [1]", "value": 29.1, "unit": "nM"}]}, {"smiles": "C[C@H]1[C@H](OC(=O)CCC(=O)O)O[C@@H]2OC3(C)CC[C@H]4[C@H](C)CC[C@@H]1[C@@]24OO3", "note": "(single isomer, unassigned) [SODIUM ARESUNATE]", "values": [{"measurement": "IC50", "setting": "Plasmodium falciparum [1]", "value": 0.6, "unit": "nM"}, {"measurement": "IC50", "setting": "Plasmodium falciparum [16]", "value": 0.7, "unit": "nM"}]}, {"smiles": "O=S(=O)(c1ccccc1)N1CCC2(CC1)OOC1(O2)C2CC3CC(C2)CC1C3", "note": "(centres undefined)", "values": [{"measurement": "remaining at 4 h", "setting": "[17]", "value": 11, "unit": "%"}, {"measurement": "remaining at 8 h", "setting": "[18]", "value": 9, "unit": "%"}, {"measurement": "remaining at 24 h", "setting": "[19]", "value": 2.6, "unit": "%"}, {"measurement": "remaining at 48 h", "setting": "[20]", "value": 0, "unit": "%"}, {"measurement": "IC50", "setting": "Plasmodium falciparum [1]", "value": 4.98, "unit": "nM"}]}, {"smiles": "CS(=O)(=O)N1CCC2(CC1)OOC1(OO2)C2CC3CC(C2)CC1C3", "values": [{"measurement": "IC50", "setting": "Plasmodium falciparum [1]", "value": 10.2, "unit": "nM"}]}, {"smiles": "O=S(=O)(CC(F)(F)F)N1CCC2(CC1)OOC1(OO2)C2CC3CC(C2)CC1C3", "values": [{"measurement": "IC50", "setting": "Plasmodium falciparum [1]", "value": 14.3, "unit": "nM"}]}, {"smiles": "CC(C)S(=O)(=O)N1CCC2(CC1)OOC1(CCCCCCCCCCC1)OO2", "values": [{"measurement": "IC50", "setting": "Plasmodium falciparum [1]", "value": 86.4, "unit": "nM"}]}]}
